Test results taken from ChEMBL document CHEMBL4257552, “2-Aminobenzimidazoles as antibiofilm agents against Salmonella enterica serovar Typhimurium” (Medchemcomm, 2018).

Tests used:
Salmonella typhimurium [1] = assay: Antibiofilm activity against Salmonella typhimurium ATCC 14028 after 24 hrs by crystal violet staining based assay; format: functional, organism-based, Salmonella enterica subsp. enterica serovar Typhimurium; settings: Salmonella enterica, ATCC 14028, 24 h
Summary of the method: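 S. Typhimurium ATCC 14028 overnight TSB culture subcultured to OD600 0.08 in 1:20 TSB:water, compound added at set concentrations, static incubation in PVC 96-well plates 24 h at 30 °C. IC50 from dose-response curves.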

Galleria mellonella = assay: Toxicity in Galleria mellonella at 400 mg/kg; format: organism-based; settings: in vivo
Salmonella typhimurium [2] = assay: Inhibition of planktonic growth of Salmonella typhimurium ATCC 14028 after 2 to 24 hrs; format: organism-based; settings: salmonella enterica subsp. enterica serovar typhimurium
Summary of the method: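 Overnight TSB culture diluted into fresh 1:20 TSB (OD600 0.08), 3 mL tubes with compound or untreated control, shaken at 30 °C. Samples at 2, 4, 6, 8 and 24 h serially diluted in 1:20 TSB, plated on nutrient agar, incubated overnight at 37 °C, and colonies counted.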

SMILES | IC50 (Salmonella typhimurium [1]) | further results
CCCCCc1ccc(C(=O)Nc2ccc3c(c2)nc(N)n3C)cc1 | 20 to 40 µM | 
CCCCCc1ccc(C(=O)Nc2ccc3c(c2)nc(N)n3C(C)C)cc1 | 20 to 40 µM | 
CCCCCc1ccc(C(=O)Nc2ccc3c(c2)nc(N)n3CCCC)cc1 | 15 to 20 µM | 
CCCCCCCCCCCCn1c(N)nc2cc(NC(=O)c3ccc(CCCCC)cc3)ccc21 | 20 to 40 µM | 
CCCCCc1ccc(C(=O)Nc2ccc3c(c2)nc(N)n3C2CCCC2)cc1 | 15 to 20 µM | 
CCCCCc1ccc(C(=O)Nc2ccc3c(c2)nc(N)n3CCc2cnc[nH]2)cc1 | 20 to 40 µM | 
CCCCCCc1ccc(C(=O)Nc2ccc3c(c2)nc(N)n3CCCc2ccccc2)cc1 | 15 to 20 µM | 
CCc1ccc(C(=O)Nc2ccc3c(c2)nc(N)n3CCCc2ccccc2)cc1 | 20 to 40 µM | 
CCCCOc1ccc(C(=O)Nc2ccc3c(c2)nc(N)n3CCCc2ccccc2)cc1 | 15 to 20 µM | 
CCCCCCCc1ccc(C(=O)Nc2ccc3c(c2)nc(N)n3CCCc2ccccc2)cc1 | 15 to 20 µM | 
CCCCCCCC(=O)Nc1ccc2c(c1)nc(N)n2CCCc1ccccc1 | > 40 µM | 
CCCCCCCCCCn1c(N)nc2cc(NC(=O)c3ccc(CCCCC)cc3)ccc21 | 20 to 40 µM | 
CCCCCc1ccc(C(=O)Nc2ccc3nc(N)n(C)c3c2)cc1 | 20 to 40 µM | 
CCCc1ccc(C(=O)Nc2ccc3c(c2)nc(N)n3CCCc2ccccc2)cc1 | 15 to 20 µM | 
CCCCCc1ccc(C(=O)Nc2ccc3nc(N)n(CC)c3c2)cc1 | 20 to 40 µM | 
CCCCCCCCCCCC(=O)Nc1ccc2c(c1)nc(N)n2CCCc1ccccc1 | > 50 µM | 
CCCCCCC(=O)Nc1ccc2c(c1)nc(N)n2CCCc1ccccc1 | 20 to 40 µM | 
CCCCCCCCCCC(=O)Nc1ccc2c(c1)nc(N)n2CCCc1ccccc1 | 10 to 15 µM | 
CCCCCCCCc1ccc(C(=O)Nc2ccc3c(c2)nc(N)n3CCCc2ccccc2)cc1 | > 50 µM | 
CCCCCc1ccc(C(=O)Nc2ccc3c(c2)nc(N)n3C2CCCCC2)cc1 | 15 to 20 µM | 
CCCOc1ccc(C(=O)Nc2ccc3c(c2)nc(N)n3CCCc2ccccc2)cc1 | 10 to 15 µM | 
CCCCCCCCC(=O)Nc1ccc2c(c1)nc(N)n2CCCc1ccccc1 | 15 to 20 µM | 
CCCCCc1ccc(C(=O)Nc2ccc3nc(N)n(C(C)C)c3c2)cc1 | 20 to 40 µM | 
CCCCCCCCCCCCCC(=O)Nc1ccc2c(c1)nc(N)n2CCCc1ccccc1 | > 50 µM | 
CCCCCc1ccc(C(=O)Nc2ccc3[nH]c(N)nc3c2)cc1 | 20 to 40 µM | 

Further lines, with some results ahead:

IC50 (Salmonella typhimurium [1]) | SMILES | further results
10.8 µM | CCCCCCn1c(N)nc2cc(NC(=O)c3ccc(CCCCC)cc3)ccc21 | 
6.66 µM | CCCCCCCCn1c(N)nc2cc(NC(=O)c3ccc(CCCCC)cc3)ccc21 | 
10 to 15 µM | CCCCCc1ccc(C(=O)Nc2ccc3c(c2)nc(N)n3CCc2c[nH]c3ccccc23)cc1 | 
13.1 µM | CCCCCc1ccc(C(=O)Nc2ccc3c(c2)nc(N)n3CCCc2ccccc2)cc1 | 
9.59 µM | CCCCCc1ccc(C(=O)Nc2ccc3c(c2)nc(N)n3CCCCc2ccccc2)cc1 | 
10 to 15 µM | CCCCCCn1c(N)nc2ccc(NC(=O)c3ccc(CCCCC)cc3)cc21 | 
10 to 15 µM | Cl.Nc1nc2cc(NC(=O)c3cc(Cl)cc(Cl)c3)ccc2n1CCCc1ccccc1 | Activity (Galleria mellonella): Non-Toxic
7.69 µM | Cl.Nc1nc2cc(NC(=O)Nc3ccc(Cl)c(Cl)c3)ccc2n1CCCc1ccccc1 | Activity (Salmonella typhimurium [2]): Non-Toxic
6.3 µM | Cl.Nc1nc2cc(NC(=O)c3ccc(Cl)c(Cl)c3)ccc2n1CCCc1ccccc1 | Activity (Galleria mellonella): Non-Toxic
5.22 µM | CCCCCOc1ccc(C(=O)Nc2ccc3c(c2)nc(N)n3CCCc2ccccc2)cc1.Cl | growth inhibition (GI) (Salmonella typhimurium [2]): Non-Toxic
10 to 15 µM | CCCCCCCCCC(=O)Nc1ccc2c(c1)nc(N)n2CCCc1ccccc1 | 
10 to 15 µM | CCCCCc1ccc(C(=O)Nc2ccc3c(c2)nc(N)n3CC(C)C)cc1 | 
10 to 15 µM | CCCCCc1ccc(C(=O)Nc2ccc3nc(N)n(CCCC)c3c2)cc1 | 
10 to 15 µM | CCCCc1ccc(C(=O)Nc2ccc3c(c2)nc(N)n3CCCc2ccccc2)cc1 | 
12.6 µM | Nc1nc2cc(C(=O)Nc3ccc(Cl)c(Cl)c3)ccc2n1CCCc1ccccc1 | 
5.38 µM | Nc1nc2cc(NC(=O)c3ccc(Br)c(Br)c3)ccc2n1CCCc1ccccc1 | 
5.58 µM | Nc1nc2cc(NC(=O)c3cc(Br)cc(Br)c3)ccc2n1CCCc1ccccc1 | 
